# Assay results published in PubChem BioAssay AID504775 (Broad Institute, 2011).
# The whole screen tested about 320,000 compounds, of which about 310 (0.097%) were called active. For the sample, actives were picked, then their nearest neighbours and some compounds at random. Values without a mark were called inactive.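 Rule for the calls: active = mean replicate activation of at least 60% and every replicate at or above 60%; inconclusive = mean or all-replicate condition met, but not both; inactive = mean below 60% and not all replicates reaching 60%.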
# Assay: activators of SR-BI mediated DiI-HDL uptake, primary screen, ldlA[mSR-BI] CHO cells, DiI fluorescence (AID 504775);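 note: 0% = median plate neutral-control signal and 100% = twice that signal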
# Details: 3 h, at 12.5 µM, stronger effect = higher value, 100 = double the neutral-control signal
# Procedure, shortened: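 Test system: SR-BI-overexpressing, LDLR-lacking CHO cells; Also added: labelled HDL, 10 µg/mL; Measured by: bottom-read cell fluorescence after medium removal, ex 550/em 595 nm; Timing: 3 h uptake period with compound, 37 °C; Buffer or medium: F12, 0.5% BSA, 25 mM HEPES; Doses: single compound concentration, delivered by pin transfer.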
row,SMILES,activation
1,COC(=O)c1ccc(CNC(=O)Cn2cc(C)c(=O)[nH]c2=O)cc1,-1.85%
2,CC1C(C)N(C(=O)CCl)c2ccccc2N1C(=O)CCl (configuration not stated),12%
3,Cc1ccc2c(O)c(Cc3ccccc3)c(=O)[nH]c2n1,-7.66%
4,CC(=O)CSc1nc(CCc2ccccc2)c(C#N)c(=O)[nH]1,11%
5,O=S(=O)(Cc1ccc(Cl)cc1Cl)c1ccc(Cl)cc1,-15.8%
6,O=C1OCC2=C1C(c1ccc(Cl)cc1)c1cc3c(cc1O2)OCO3 (configuration not stated),-14%
7,NS(=O)(=O)c1ccc(CCNC(=O)c2ccc(Cl)c(S(=O)(=O)N3CCCCCC3)c2)cc1,-32.8%
8,C(#CCN1CCOCC1)CCCN1CCOCC1,16.4%
9,CC(=O)OC1CCC2(C)C(=CCC3C4CC(=O)N(O)C(=O)C4(C)CCC32)C1 (configuration not stated),19%
10,O=C(CC(=O)c1cccnc1)c1ccccc1,-1.21%
11,NC(=S)NN=C1CCCC(C(F)(F)F)C1 (configuration not stated),-74%
12,CC(C)[C@@H](C(=O)OCC(=O)c1ccc2c(c1)NC(=O)CO2)N1C(=O)c2ccccc2C1=O,1.12%
13,O=c1nc(NO)ccn1C1CCCO1 (configuration not stated),15.7%
14,O=C1C2C3C=CC(C3)C2C(=O)N1c1ncc([N+](=O)[O-])s1 (configuration not stated),8.82%
15,CC1=CC(C)(C)Nc2ccc(OC(=O)C(Cc3ccccc3)N3C(=O)C4CCCCC4C3=O)cc21 (configuration not stated),62.9% (active)
16,CC(C)CN1CC(C)C(=O)N(c2ccccc2)C1=S (configuration not stated),3.77%
17,CN(CCc1ccccc1)C(=O)c1cccc(NC(=O)Cc2cccc(NC(=O)C3CCCN(C(=O)C4CCC4)C3)c2)c1 (configuration not stated),-26.9%
18,COc1ccc2c(c1)[C@H]1[C@H](CO2)[C@H](c2ccccc2)[C@]2(C)C(=O)Nc3cc(F)c(F)cc3C(=O)N12,-10.6%
19,CC(=O)OC1CCC2C3CCC4=C(CC(F)C(=O)C4)C3CCC12C (configuration not stated),-3.99%
20,COc1ccc(C2C(C(C)=O)=C(O)C(=O)N2Cc2cccnc2)cc1 (configuration not stated),30%
21,O=C(CC1Sc2ccccc2NC1=O)NNc1ccc(Cl)c(Cl)c1 (configuration not stated),-45.6%
22,Cc1cc(NC(=O)c2cc3ccccc3o2)no1,18.7%

row,SMILES,activation
1,COc1cc2c(cc1CNC[C@H]1O[C@@H](n3cnc(C(N)=O)n3)[C@H](O)[C@@H]1O)OCO2,13.6%
2,CCN1C[C@@H]2[C@@H]3C(=O)N(C)C(=O)[C@@H]3[C@](C)(C1=O)N2C(=O)c1ccccc1,-27.8%
3,Nc1ccc2[nH]c(=S)sc2c1,-5.72%
4,CN(C)C(=O)CCc1ccc2c3c([nH]c2c1)[C@]1(CCC2CCCC2)[C@@H](C(=O)N2CCOCC2)C[C@H](CC(=O)NCc2ccco2)C(=O)N1CC3,14.3%
5,COc1ccc(Cn2cc(CN3CCS(=O)(=O)N(Cc4ccc(-c5cccc(Cl)c5)cc4)C(C)C3=O)nn2)cc1 (configuration not stated),-34.7%
6,CCc1c(Nc2ccccc2Cl)nc(N)[nH]c1=O,15.3%
7,COc1ccc2sc(-c3ccccc3OC)c(-c3ccc(OCCN4CCCC4)cc3)c2c1,88% (active)
8,CC(NC(=O)c1ccccc1)C(=O)Nc1ccccc1 (configuration not stated),-16.6%
9,O=C(NCc1ccccc1)c1cccc(NC(=O)C2CCCCC2)c1,-0.488%
10,C/C(=N\Nc1ccccc1)c1cccs1,13.7%
11,CCOC(=O)C1CCCN(C(=O)C2CCN(S(=O)(=O)c3ccc(Cl)c(C(F)(F)F)c3)CC2)C1 (configuration not stated),22.7%
12,COC1C(CO)OC(n2cnc3c(=S)nc(N)[nH]c32)C1O (configuration not stated),8.65%
13,Cc1cc(C)c(C=NNc2nc3c([nH]2)c(=O)n(C)c(=O)n3C)c(C)c1,12.4%
14,CCCCNC1(C#N)CCN(Cc2ccccc2)CC1,2.1%
15,CN(O)C(=S)c1ccccc1,24.5%
16,CC(C)Cc1nnc(N)s1,10.1%
17,O=C(Cc1ccccc1)NNS(=O)(=O)c1ccc([N+](=O)[O-])cc1,-11.7%
18,c1ccc2[nH]c(NCCN3CCOCC3)nc2c1,62.8% (active)
19,COC[C@@H]1NS(=O)(=O)c2ccc(Br)cc2O[C@H]1c1ccccc1,-5.43%
20,FC(F)(F)c1ccc(-c2cccc3c2C2CC3CCN2Cc2ccccc2)cc1 (configuration not stated),20.1%
21,COc1ccc(CNC(=O)C[C@H]2C[C@H](C(=O)N3CCOCC3)[C@@]3(CCC4CCCC4)c4[nH]c5ccc(Cl)cc5c4CCN3C2=O)cc1OC,-30.3%
22,CN(C(=O)c1ccc(NC(=O)Cc2cccc(NC(=O)C3CCN(C(=O)c4ccccc4)CC3)c2)cc1)C1CC1,-15%

row,SMILES,activation
1,O=C(CSC(=S)N1CCOCC1)c1ccccc1,-13.4%
2,O=C(NCCc1ccccc1)c1ccc(NC2=NC3CS(=O)(=O)CC3S2)cc1 (configuration not stated),85.7% (active)
3,CCOc1ccc(CCNC(=O)COC(=O)C2CCN(S(=O)(=O)c3ccccc3)CC2)cc1OCC,-35%
4,O=C1OC(Oc2ccc(Br)cc2)(c2ccccc2)c2ccccc21 (configuration not stated),-0.981%
5,N#CCc1c[nH]c2ccc([N+](=O)[O-])cc12,13.4%
6,Nc1cc(=O)n(Cc2ccccc2)c(=O)n1Cc1ccccc1,-0.22%
7,O=S(=O)(O)c1cc2onnc2c2ccccc12,15.5%
8,O=C1NC(=O)C(CCc2ccccc2)(c2ccccc2)N1 (configuration not stated),20.8%
9,COc1ccc(S(=O)(=O)N2CCC(C(=O)N3CCc4ccccc4C3)CC2)cc1OC,4.32%
10,Cc1nc(N)sc1-c1ccccc1,-11.1%
11,CCCCN1CC(COc2ccccc2)Oc2cccc(F)c2S1(=O)=O (configuration not stated),-3.91%
12,O=C(C[C@H]1C[C@H](C(=O)N2CCOCC2)[C@@]2(CCC3CCCC3)c3[nH]c4ccc(Cl)cc4c3CCN2C1=O)NCc1ccco1,82.2% (active)
13,S=C(Nc1ccccc1)Nc1ccc2ccccc2c1,-9.12%
14,COc1ccc(CC(=O)NC(C)c2ccc(Cl)c(Cl)c2)cc1S(=O)(=O)N1CCOCC1 (configuration not stated),-4.63%
15,CCCN(CCC)CC(O)COc1ccccc1C(=O)Nc1ccccc1 (configuration not stated),102% (active)
16,O=C(C1=C(O)C(=O)N(Cc2ccccc2)C1c1cccnc1)c1ccco1 (configuration not stated),66.5% (active)
17,N=C1c2ccccc2-c2ccccc21,9.24%
18,Cc1ccc(C(=O)O)c(NC=O)c1OCc1ccccc1,19.3%
19,CC1=CC(C)(C)Nc2ccc(OC(=O)CN3C(=O)C4CCCCC4C3=O)cc21 (configuration not stated),9.46%
20,CCCOc1ccccc1C(=O)NCCCC(=O)O,21.5%
21,COc1ccc(Br)cc1/C=N/Nc1ccc(S(=O)(=O)Nc2ccccc2C(=O)O)cc1[N+](=O)[O-],16.3%
22,COc1ccc(CNCCCNCc2ccc(OC)c(OC)c2)cc1OC,4.58%

row,SMILES,activation
1,CC12CCCCC1=CC(=O)CC2 (configuration not stated),0.111%
2,O=c1oc2ccccc2c(=O)c2ccccc12,23.4%
3,C=CCN1C=C(C(=O)c2ccccc2)C(=O)CC1,19.3%
4,CCOC(=O)c1ccccc1NC(=O)CSc1nc2c(sc(=S)n2CC)c(=O)[nH]1,15.7%
5,COc1cc(O)c2c(=O)c3c(O)c(O)ccc3oc2c1OC,-10.1%
6,CCc1ccccc1NC(=O)CN(C)S(=O)(=O)c1ccc2c(c1)c(=O)n(C)c(=O)n2C,-3.85%
7,COc1ccc(CNC(=O)CN2C(=O)c3ccccc3S2(=O)=O)cc1,16.4%
8,Cc1cc(OCCCC(=O)Nc2cc(S(=O)(=O)N3CCOCC3)ccc2N2CCOCC2)ccc1Cl,-17.2%
9,CCc1c(Nc2ccccc2C)nc(N)[nH]c1=O,-3.67%
10,CN(C)C(=S)N=c1ssc(=S)n1Cc1ccco1,-0.753%
11,O=C(NN=Cc1ccccc1)c1ccccc1,4.39%
12,CN(C)CCNC(=O)c1ccc(Cl)c2cc3ccccc3nc12,8.43%
13,Oc1[nH]c2ccccc2c1N=Nc1c(F)c(F)c(F)c(F)c1F,-15.7%
14,O=C(CCCCCCCC(=O)N1CCCCC1)N1CCCCC1,7.36%
15,Cc1sc(NC(=O)C2=COCCO2)c(C#N)c1C,172% (active)
16,O=[N+]([O-])c1ccc(NS(=O)(=O)c2ccccc2)c(Cl)c1,84.4% (active)
17,O=C(NNC(=O)c1ccccc1O)c1ccccc1O,-124%
18,COc1ccc(CCNC(=O)c2ccc(NC(=O)CC3SC(N4CCCCC4)=NC3=O)cc2)cc1OC (configuration not stated),-66.6%
19,Cc1ccc(NC(=O)C(C)OC(=O)C2CC3CCCC(C2)C3=O)cc1S(=O)(=O)N1CCOCC1 (configuration not stated),-2.41%
20,CC(C)c1ccc(C=NNc2ccc([N+](=O)[O-])cn2)cc1,2.92%
21,Cc1ccc(Cn2c(C)c3cnn(CC(=O)NCCN4CCOCC4)c(=O)c3c2C)cc1,-22.1%
